pEC50: −log10 of the molar value.
Key:
Human rhinovirus sp. = test: Enzyme inhibition against Human Rhinovirus 3C protease was determined; format: functional
HeLa [1] = test: Anti viral activity against human rhinovirus (HRV) in H1HeLa cells; format: functional, cell-based
HeLa [2] = test: Cytotoxicity against uninfected H1HeLa cells; format: functional; conditions: Homo sapiens
[3] = Metabolism after 30 min of incubation with human liver microsomes in the presence of cofactor […] (2.0 mM) at a concentration of 25 uM; format: ADME; conditions: read-out: Metabolism
[4] = Metabolism after 30 min of incubation with human liver microsomes in the absence of cofactor […] (2.0 mM) at a concentration of 25 uM; format: ADME; conditions: read-out: Metabolism
Summary of the method: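 Compound incubated for 30 min with human liver microsomes (1.0 mg/mL), with or without NADPH. An aliquot was precipitated with acetonitrile, then analysed by reverse-phase HPLC at rt using a gradient of CH3CN/CH3OH/0.01% TFA (pH 3.5 adjusted with NEt3), from 5:20:75 to 60:20:20 over 20 min, held 10 min, 1.0 mL/min. Result expressed as % metabolism.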

Row | pEC50 (HeLa [1]) | metabolised at 0.5 h, 25 µM [3] | metabolised at 0.5 h, 25 µM [4] | SMILES | K obs / 1 (Human rhinovirus sp.) | CC50 (HeLa [2])
1 | 6.72 |  |  | CCOC(=O)/C=C/[C@H](CCC(N)=O)NC(=O)[C@H](Cc1ccc(F)cc1)NC(=O)[C@@H](NC(=O)SC1CCCC1)C(C)C | 59900 M⁻¹ s⁻¹ | > 100000 nM
2 | 8.15 | 67% | 44% | CCOC(=O)/C=C/[C@H](C[C@@H]1CCNC1=O)NC(=O)[C@H](Cc1ccc(F)cc1)OC(=O)[C@@H](NC(=O)c1cc(C)on1)C(C)C | 270000 M⁻¹ s⁻¹ | > 100000 nM
3 | 7.70 |  |  | CCOC(=O)/C=C/[C@H](CCC(N)=O)NC(=O)[C@@H](CC(=O)[C@@H](NC(=O)SC1CCCC1)C(C)C)Cc1ccc(F)cc1 | 293000 M⁻¹ s⁻¹ | > 100000 nM
4 | 7.00 |  |  | CCOC(=O)/C=C/[C@H](CCC(N)=O)NC(=O)[C@@H](CC(=O)[C@@H](NC(=O)c1cc(C)on1)C(C)C)Cc1ccc(F)cc1 | 240000 M⁻¹ s⁻¹ | > 100000 nM
5 | 8.00 | 22% | 7% | CCOC(=O)/C=C/[C@H](C[C@@H]1CCNC1=O)NC(=O)[C@H](Cc1ccc(F)cc1)NC(=O)[C@@H](NC(=O)c1cc(C)on1)C(C)C | 1500000 M⁻¹ s⁻¹ | > 100000 nM
6 | 7.00 |  |  | CCOC(=O)/C=C/[C@H](CCC(N)=O)NC(=O)[C@H](Cc1ccc(F)cc1)OC(=O)[C@@H](NC(=O)c1cc(C)on1)C(C)C | 68400 M⁻¹ s⁻¹ | > 10000 nM
7 | 6.38 |  |  | CCOC(=O)/C=C/[C@H](CCC(N)=O)NC(=O)[C@H](Cc1ccc(F)cc1)NC(=O)[C@@H](NC(=O)c1cc(C)on1)C(C)C | 248000 M⁻¹ s⁻¹ | > 100000 nM
8 | 6.00 |  |  | CCOC(=O)/C=C/[C@H](CCC(N)=O)NC(=O)[C@H](Cc1ccc(F)cc1)OC(=O)[C@@H](NC(=O)SC1CCCC1)C(C)C | 99800 M⁻¹ s⁻¹ | > 10000 nM
9 | 8.30 | 50% | 27% | CCOC(=O)/C=C/[C@H](C[C@@H]1CCNC1=O)NC(=O)[C@@H](CC(=O)[C@@H](NC(=O)c1cc(C)on1)C(C)C)Cc1ccc(F)cc1 [RUPINTRIVIR] | 1090000 M⁻¹ s⁻¹ | > 100000 nM
